ChEMBL document CHEMBL4480414, “Design and total synthesis of (-)-codonopsinine, (-)-codonopsine and codonopsinine analogues by O-(2-oxopyrrolidin-5-yl)trichloroacetimidate as amidoalkylating agent with improved antimicrobial activity via solid lipid nanoparticle formulations” (Bioorg Med Chem, 2019)
Values after ≈ are worked out from the molar mass of the structure shown. Active and inactive are the calls of the source. The calls are words filed in the database; no cut-off is given here.

Tests used:
Acinetobacter baumannii [1] = experiment: Antimicrobial activity against clinical isolate of Acinetobacter baumannii measured after 18 hrs by broth microdilution method; format: functional
How it was run: (§1)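 Broth microdilution in 96-well plates. Compound stock 10 mg/ml in DMSO, two-fold serial dilutions from final 1024 to 0.5 µg/ml in water plus double-strength nutrient broth. Inoculum from direct colony suspension in saline adjusted to 0.5 McFarland, final 5 × 10⁵ CFU per well, used within 15 min. Positive and negative control rows.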

[2] = Dissolution of the compound in phosphate buffer at pH 6.8 measured within 2 hrs by dialysis bag diffusion method; format: physicochemical; details: artificial membrane, pH 6.8, 2 h
How it was run: (§2)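 Formula or compound suspension (3 ml) in 12 kDa MWCO dialysis bags, in 500 ml enzyme-free phosphate buffer pH 6.8, 37 °C, 50 rpm. 5 ml samples taken with replacement over 12 h. Cumulative % release determined by UV absorbance against a calibration curve.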

Klebsiella pneumoniae [3] = experiment: Antimicrobial activity against Klebsiella pneumoniae ATCC 700603 measured after 18 hrs by broth microdilution method; format: functional; details: Klebsiella pneumoniae, 700603, 18 h; how it was run: as §1
[4] = Dissolution of the compound in phosphate buffer at pH 6.8 measured over 12 hrs using solid lipid nanoparticle formulation by dialysis bag diffusion method; format: physicochemical; details: artificial membrane, pH 6.8, 12 h
How it was run: (§3)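 SLNs made by hot emulsification-ultrasonication with Compritol as lipid and 3% Pluronic F68 aqueous phase. Homogenized at 10,000 rpm and 75 °C for 15 min, then probe-sonicated 10 min.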

Escherichia coli [5] = experiment: Antimicrobial activity against Escherichia coli ATCC 25922 measured after 18 hrs by broth microdilution method; format: functional; details: ATCC 25922, 18 h; how it was run: as §1
Pseudomonas aeruginosa [6] = experiment: Antimicrobial activity against Pseudomonas aeruginosa ATCC 27853 measured after 18 hrs by broth microdilution method; format: functional; details: ATCC 27853, 18 h; how it was run: as §1
[7] = Permeability of the compound in simulated dialysis membrane at pH 6.8 measured within 6 hrs by Franz diffusion cell-based spectrophotometric method; format: ADME, cell membranes; details: artificial membrane, pH 6.8, 6 h
How it was run: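 Franz cell with dialysis membrane. 1 ml of SLN formula or compound suspension in the donor chamber; receptor holds phosphate buffer pH 6.8 at 37 °C, magnetically stirred. Receptor sampled with replacement over 6 h; concentration by UV absorbance against a calibration curve.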

Escherichia coli [8] = experiment: Antimicrobial activity against Escherichia coli ATCC 25922 measured after 18 hrs using solid lipid nanoparticle formulation by broth microdilution method; format: functional; details: ATCC 25922, 18 h; how it was run: as §1
Staphylococcus aureus [9] = experiment: Antimicrobial activity against Staphylococcus aureus ATCC 29213 measured after 18 hrs using solid lipid nanoparticle formulation by broth microdilution method; format: functional; details: ATCC 29213, 18 h; how it was run: as §1
Klebsiella pneumoniae [10] = experiment: Antimicrobial activity against Klebsiella pneumoniae ATCC 700603 measured after 18 hrs using solid lipid nanoparticle formulation by broth microdilution method; format: functional; details: Klebsiella pneumoniae, 700603, 18 h; how it was run: as §1
Candida albicans [11] = experiment: Antimicrobial activity against Candida albicans ATCC 10231 measured after 18 hrs using solid lipid nanoparticle formulation by broth microdilution method; format: functional; details: ATCC 10231, 18 h; how it was run: as §1
Candida albicans [12] = experiment: Antimicrobial activity against Candida albicans ATCC 10231 at 380 ug by Kirby-Bauer disk diffusion test; format: functional, organism-based
How it was run: (§4)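 Modified Kirby-Bauer disc diffusion on Muller-Hinton agar. Inhibition-zone diameter, disc diameter included, measured with a ruler from under the plate and recorded in mm.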

[13] = Permeability of the compound in simulated dialysis membrane at pH 6.8 measured within 6 hrs using solid lipid nanoparticle formulation by Franz diffusion cell-based spectrophotometric method; format: ADME, cell membranes; details: artificial membrane, pH 6.8, 6 h; how it was run: as §3
Pseudomonas aeruginosa [14] = experiment: Antimicrobial activity against Pseudomonas aeruginosa ATCC 27853 measured after 18 hrs using solid lipid nanoparticle formulation by broth microdilution method; format: functional; details: ATCC 27853, 18 h; how it was run: as §1
Staphylococcus aureus [15] = experiment: Antimicrobial activity against Staphylococcus aureus ATCC 29213 measured after 18 hrs by broth microdilution method; format: functional; details: ATCC 29213, 18 h; how it was run: as §1
Proteus mirabilis [16] = experiment: Antimicrobial activity against Proteus mirabilis ATCC 14153 measured after 18 hrs using solid lipid nanoparticle formulation by broth microdilution method; format: functional; details: ATCC 14153, 18 h; how it was run: as §1
Candida albicans [17] = experiment: Antimicrobial activity against Candida albicans ATCC 10231 measured after 18 hrs by broth microdilution method; format: functional; details: ATCC 10231, 18 h; how it was run: as §1
Proteus mirabilis [18] = experiment: Antimicrobial activity against Proteus mirabilis ATCC 14153 measured after 18 hrs by broth microdilution method; format: functional; details: ATCC 14153, 18 h; how it was run: as §1
Acinetobacter baumannii [19] = experiment: Antimicrobial activity against clinical isolate of Acinetobacter baumannii measured after 18 hrs using solid lipid nanoparticle formulation by broth microdilution method; format: functional; how it was run: as §1
Staphylococcus aureus [20] = experiment: Antimicrobial activity against Staphylococcus aureus ATCC 29213 assessed as diameter of inhibition zone at 380 ug by Kirby-Bauer disk diffusion test; format: functional; details: for zone of inhibition at 380 µg/disc: read-out: DIZ; how it was run: as §4
[21] = Dissolution of the compound in phosphate buffer at pH 6.8 measured after 2 hrs by dialysis bag diffusion method; format: physicochemical; details: artificial membrane, pH 6.8, 2 h; how it was run: as §2
Pseudomonas aeruginosa [22] = experiment: Antimicrobial activity against Pseudomonas aeruginosa ATCC 27853 assessed as diameter of inhibition zone at 380 ug by Kirby-Bauer disk diffusion test; format: functional; details: read-out: DIZ; how it was run: as §4
Klebsiella pneumoniae [23] = experiment: Antimicrobial activity against Klebsiella pneumoniae ATCC 700603 assessed as diameter of inhibition zone at 380 ug by Kirby-Bauer disk diffusion test; format: functional; details: read-out: DIZ; how it was run: as §4
Acinetobacter baumannii [24] = experiment: Antimicrobial activity against clinical isolate of Acinetobacter baumannii assessed as diameter of inhibition zone at 380 ug by Kirby-Bauer disk diffusion test; format: functional; details: read-out: DIZ; how it was run: as §4
Escherichia coli [25] = experiment: Antimicrobial activity against Escherichia coli ATCC 25922 assessed as diameter of inhibition zone at 380 ug by Kirby-Bauer disk diffusion test; format: functional; details: read-out: DIZ; how it was run: as §4
Proteus mirabilis [26] = experiment: Antimicrobial activity against Proteus mirabilis ATCC 14153 assessed as diameter of inhibition zone at 380 ug by Kirby-Bauer disk diffusion test; format: functional; details: read-out: DIZ; how it was run: as §4

Row | MIC (Acinetobacter baumannii [1]) [µg/mL] | Activity [2] [%] | MIC (Klebsiella pneumoniae [3]) [µg/mL] | Activity [4] [%] | MIC (Escherichia coli [5]) [µg/mL] | MIC (Pseudomonas aeruginosa [6]) [µg/mL] | permeability [7] [%] | MIC (Escherichia coli [8]) [µg/mL] | MIC (Staphylococcus aureus [9]) [µg/mL] | MIC (Klebsiella pneumoniae [10]) [µg/mL] | MIC (Candida albicans [11]) [µg/mL] | permeability [13] [%] | MIC (Pseudomonas aeruginosa [14]) [µg/mL] | MIC (Staphylococcus aureus [15]) [µg/mL] | MIC (Proteus mirabilis [16]) [µg/mL] | MIC (Candida albicans [17]) [µg/mL] | MIC (Proteus mirabilis [18]) [µg/mL] | MIC (Acinetobacter baumannii [19]) [µg/mL] | Compound | Activity (Candida albicans [12]) | growth inhibition (GI) (Staphylococcus aureus [20]) | further results
1 | 256 (≈ 1160 µM) | 100 | 1020 (≈ 4630 µM) | 90.1 | 128 (≈ 578 µM) | 1020 (≈ 4630 µM) | 56.3 | 512 (≈ 2310 µM) | 1020 (≈ 4630 µM) | 512 (≈ 2310 µM) | > 1020 | 100 | 1020 (≈ 4630 µM) | > 1020 | 512 (≈ 2310 µM) | > 1020 | 1020 (≈ 4630 µM) | 64 (≈ 289 µM) | Cc1ccc([C@@H]2[C@@H](O)[C@H](O)[C@@H](C)N2C)cc1 | inactive | – | –
2 | > 1020 | 91.8 | 256 (≈ 1020 µM) | 92.1 | 8 (≈ 31.8 µM) | > 1020 | 62.7 | 8 (≈ 31.8 µM) | 2 (≈ 7.96 µM) | 512 (≈ 2040 µM) | > 1020 | 100 | > 1020 | 2 (≈ 7.96 µM) | 8 (≈ 31.8 µM) | > 1020 | 16 (≈ 63.7 µM) | > 1020 | COCc1ccc([C@@H]2[C@@H](O)[C@H](O)[C@@H](C)N2C)cc1 | inactive | Active | –
3 | 128 (≈ 618 µM) | 100 | 1020 (≈ 4940 µM) | 91.2 | 16 (≈ 77.2 µM) | 1020 (≈ 4940 µM) | 49.8 | 16 (≈ 77.2 µM) | 1020 (≈ 4940 µM) | > 1020 | > 1020 | 100 | 512 (≈ 2470 µM) | 1020 (≈ 4940 µM) | 2 (≈ 9.65 µM) | > 1020 | 4 (≈ 19.3 µM) | 16 (≈ 77.2 µM) | C[C@@H]1[C@@H](O)[C@H](O)[C@@H](c2ccccc2)N1C | inactive | – | zone of inhibition at 380 µg/disc (Pseudomonas aeruginosa [22]): 18 mm; zone of inhibition at 380 µg/disc (Klebsiella pneumoniae [23]): 22 mm; zone of inhibition at 380 µg/disc (Acinetobacter baumannii [24]): 32 mm; zone of inhibition at 380 µg/disc (Escherichia coli [25]): 40 mm; zone of inhibition at 380 µg/disc (Proteus mirabilis [26]): 34 mm
4 | > 1020 | 95.2 | > 1020 | 93.3 | 128 (≈ 539 µM) | 1020 (≈ 4320 µM) | 60.7 | 64 (≈ 270 µM) | ≤ 0.5 | 1020 (≈ 4320 µM) | > 1020 | 100 | > 1020 | ≤ 0.5 | 64 (≈ 270 µM) | > 1020 | 128 (≈ 539 µM) | 256 (≈ 1080 µM) | COc1ccc([C@@H]2[C@@H](O)[C@H](O)[C@@H](C)N2C)cc1 | inactive | – | zone of inhibition at 380 µg/disc (Staphylococcus aureus [20]): 32 mm

The next lines start with the molecule.

Row | Compound | MIC (Acinetobacter baumannii [1]) [µg/mL] | Activity [2] [%] | MIC (Klebsiella pneumoniae [3]) [µg/mL] | Activity [4] [%] | MIC (Escherichia coli [5]) [µg/mL] | MIC (Pseudomonas aeruginosa [6]) [µg/mL] | permeability [7] [%] | MIC (Escherichia coli [8]) [µg/mL] | MIC (Staphylococcus aureus [9]) [µg/mL] | MIC (Klebsiella pneumoniae [10]) [µg/mL] | MIC (Candida albicans [11]) [µg/mL] | permeability [13] [%] | MIC (Pseudomonas aeruginosa [14]) [µg/mL] | MIC (Staphylococcus aureus [15]) [µg/mL] | MIC (Proteus mirabilis [16]) [µg/mL] | MIC (Candida albicans [17]) [µg/mL] | MIC (Proteus mirabilis [18]) [µg/mL] | MIC (Acinetobacter baumannii [19]) [µg/mL] | Activity (Candida albicans [12]) | growth inhibition (GI) (Staphylococcus aureus [20]) | further results
5 | COc1cc([C@@H]2[C@@H](O)[C@H](O)[C@@H](C)N2C)c(F)c(C)c1OC | 512 (≈ 1710 µM) | – | 512 (≈ 1710 µM) | 92.2 | 64 (≈ 214 µM) | 1020 (≈ 3420 µM) | 72.9 | 16 (≈ 53.5 µM) | 4 (≈ 13.4 µM) | > 1020 | > 1020 | 100 | > 1020 | 4 (≈ 13.4 µM) | 128 (≈ 428 µM) | > 1020 | 1020 (≈ 3420 µM) | 256 (≈ 855 µM) | inactive | Active | Activity [21]: 78.2%
6 | COc1ccc([C@@H]2[C@@H](O)[C@H](O)[C@@H](C)N2C)cc1OC | > 1020 | 87.8 | > 1020 | 93.2 | 64 (≈ 239 µM) | > 1020 | 67.2 | 256 (≈ 958 µM) | 32 (≈ 120 µM) | > 1020 | > 1020 | 100 | > 1020 | 32 (≈ 120 µM) | > 1020 | > 1020 | > 1020 | > 1020 | inactive | Active | –
7 | COc1ccc([C@@H]2[C@@H](O)[C@H](O)[C@@H](C)N2C)c(F)c1 | 512 (≈ 2010 µM) | 96.7 | > 1020 | 90.2 | 4 (≈ 15.7 µM) | > 1020 | 59.1 | 16 (≈ 62.7 µM) | ≤ 0.5 | 1020 (≈ 4010 µM) | > 1020 | 100 | > 1020 | ≤ 0.5 | > 1020 | > 1020 | > 1020 | 512 (≈ 2010 µM) | inactive | – | zone of inhibition at 380 µg/disc (Staphylococcus aureus [20]): 30 mm
